According to BindingDB's records for doi:10.1021/jm020334u (Roche Discovery Welwyn, 2003):

Molecular target: Polymerase acidic protein (Influenza A virus (strain A/Puerto Rico/8/1934 H1N1), UniProt P03433)
Test: Inhibitory concentration against cap-dependent endonuclease activity of influenza virus RNP
Outline: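 Gel-based cap-dependent endonuclease assay. 1 nM influenza RNP was incubated with 0.1 nM cap-labeled 20-mer G20 RNA in 50 mM Tris-HCl pH 8 with 1 mM MgCl₂, 20 mM KCl, 1 U/μL RNase inhibitor and 0.3% Triton X-100, for 5 min at 31 °C. Cleavage products were resolved on polyacrylamide gels and quantified by phosphorimager. IC50 came from dose–response curves.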

| SMILES | IC50 [µM] |
| --- | --- |
| COCOn1c(=O)c(=CC(C)C)[nH]c(=CC(C)C)c1=O [(3Z)-5-isobutyl-1-(methoxymethoxy)-3-(2-methylpropylidene)pyrazine-2,6(1H,3H)-dione] | > 355 |
| CC(C)C=c1[nH]c(=Cc2ccc(F)cc2)c(=O)[nH]c1=O [3-(4-fluorobenzylidene)-5-isobutylpyrazine-2,6(1H,3H)-dione] | > 365 |
